The values below come from the RNAGym collection of RNA variant scans (doi:10.1126/science.aae0568).

To fix the notation:
B1: tRNA (parent)
chain: GUUCCGUUGGCGUAAUGGUAACGCGUCUCCCUCCUAAGGAGAAGACUGCGGGUUCGAGUCCCGUACGGAACG

This sample holds only a part of the variants without activity.

The variants in the data set derive from B1. In words: yeast fitness relative to wild type (ratio to wild type); higher = fitter; tRNA-Arg(CCU), competitive growth, 37 C, YPD. In a few lines:
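Amplicons of the tRNA-Arg(CCU) gene were sequenced, 100-nucleotide paired-end, from the start population and from each end population of a pooled yeast competition. The competition, in six parallel replicates, lasted 24 hours in YPD at 37°C. Fitness relative to wild type was calculated from changes in genotype frequencies. Genotypes had to have ≥ 100 starting reads, and estimates < 0.5 were set to 0.5.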
Turning to C34U G38A, the yeast fitness amounted to 0.689. For C29G U47G G63A A70U the value was not above 0.5; for C24U G44A U54C, 0.726; for C11G A20C A42C A57U, not above 0.5. As for C11A C33U C60G, the figure is 0.531; as for U2A C30U, 0.812. As to G18A G25A C46U, the yeast fitness was determined as 0.508. For G18C G38U G51A the value was not above 0.5; for C5U A14C C31G A43U C60G, not above 0.5. For C29U C31G C34A, the yeast fitness is not above 0.5. For U8A G12C G17A C29U G38A G44C G50A the value was not above 0.5.

For the variant U8A A65C, the yeast fitness stood at 0.837. For G17C A20C G39A the value was 0.528; for C5U U32A G50A, 0.581; for U26G C27G C33U G39C C49U, not above 0.5. For the variant C5G U7C A14C G51C, the yeast fitness amounted to 0.697. For U3A C49U C60U A70G, the yeast fitness came to 0.551.

Turning to C11U C29U U47C G67A A70U, the yeast fitness is not above 0.5. Take G12A C24U C31G: the yeast fitness came out at 0.532. For A14C A37C the value was 0.53; for U16A U28A, 0.636. For C31G C33A C49U U54G A65U the value was 0.597; for U2C A14C C31A, not above 0.5. As for C30G U35C, the figure is not above 0.5; as for U7C C33U G39C G58A, not above 0.5; as for C22U A43C, 0.712. As for A14C A20U C33U, the yeast fitness was not above 0.5.

Consider A21U C34U A45G G50A, for which the yeast fitness was not above 0.5. As for C11G C27U C33G A65C, the figure is not above 0.5; as for U19A U28A A37U A42U, not above 0.5. For C30A C31U A42C the value was 0.943; for C4A C33U A57G C66G, not above 0.5.

As for A43C G48C A57G, the yeast fitness came to 0.817. As for C5U C22G C29G, the figure is 0.602; as for G6A G9C G44C G67A, 0.649.

As to G58C G68A A70G, the yeast fitness was not above 0.5.

In the case of G51A C62G, the yeast fitness amounted to 0.621. As for A21G C24G G48C, the figure is not above 0.5. For A14C U54G the value was not above 0.5; for C4G G23C G52A U54C, not above 0.5.

In the case of A45C G56A C62U, the yeast fitness was determined as 0.711. As for U3A G50A, the figure is 0.853; as for C5A A20C, 0.799; as for C5A U19A A57U, 0.561. For G25C G68A A69G the value was 0.607; for A20U G48A C62G, 0.602. For A36G C60G the value was 0.629. For the variant G23A C30U C33A G41C A42U A43G, the yeast fitness was not above 0.5. As for G17C U64A, the figure is 0.662; as for C11G G18C, 0.611. For U16G A37U U47A G52U the value was not above 0.5; for C27U G63A A65G, not above 0.5.

Turning to G41A U64C A65C, the yeast fitness is not above 0.5. For A21C C66G the value was 0.609. As for G39A G44C, the yeast fitness amounted to 0.816. For C4G U7G C34A the value was not above 0.5. As for C5U A20G C24G U26G A37C A57G C66A, the figure is not above 0.5; as for C5U A20G U32G C33G C55U, not above 0.5. As for A15G A20C, the figure is 0.779; as for U8G G25C A36G G48A, not above 0.5; as for C4U A20C C29U, 0.715.

In the case of G6A A45U A69U, the yeast fitness worked out at 0.826. As for A14G A42G, the figure is 0.778; as for U3C C22A A45C C62G A65U, 0.64. For U7A A42G C46A C55G the value was not above 0.5; for C11U C24U C30U A57C G63C, not above 0.5; for C31A C46G, 0.852. G67U A70U: the yeast fitness stood at 0.933. Turning to C5U U8C G17C C31A G68A, the yeast fitness was not above 0.5. With A14G A20U A36U G51C G52C, the yeast fitness was not above 0.5. As for U2C G9C, the figure is 0.722; as for U32G U35G A36C, not above 0.5; as for U13C A15G C30A C62G, not above 0.5. Turning to U3C G38C A57U A70G, the yeast fitness amounted to 0.622. A20U C29U C49G C55A: the yeast fitness was 0.522. For C30G A45G U47C the value was not above 0.5; for C27G G67A, 0.637; for U13A A14G, 0.843. Turning to C5U C22U G23C A36G G67A, the yeast fitness was not above 0.5.

Consider U7A U13G G41A, for which the yeast fitness was not above 0.5. As for U3A U13G A70C, the figure is 0.784; as for G23C C31G A40U G51A A57C, not above 0.5; as for C60U C61U U64G, 0.677. For G18A A21C G23U U32A A42U G48C the value was not above 0.5.

Take C27G A36U G39C A69C: the yeast fitness is 0.548.

Regarding C5G C11A A14G G25C U28C C29G, the yeast fitness was not above 0.5. As for G48A G56C C62U, the figure is 0.65. As for U19G C29U C49U, the figure is not above 0.5; as for C4U C27G U53A, not above 0.5.

Consider G50C A70G, for which the yeast fitness was 0.681. As for G39A C49A, the figure is 0.598. As for U3C G9C C11U C30G C55A A69C, the figure is not above 0.5; as for C34G A65U C66A, not above 0.5. For U19C U28C G67C the value was 0.638; for U19A G52A, 0.679; for U19C C24G A37U U47A A57G, not above 0.5. In the case of G52A U59A, the yeast fitness came out at 0.666. Take U28C U32C: the yeast fitness came out at 0.935. As for C11G U16A G48C A57U, the figure is not above 0.5. For A21U C24U the value was 0.703; for U13A U35C A36C A37U G50C, not above 0.5; for A14U A37C C62A C66A, 0.574.

On to U2C C5A C30G, for which the yeast fitness is not above 0.5. For C11A C34G A43G C46G the value was 0.708. As for A20C G23A C30A A40U, the figure is not above 0.5. As for G6A G10C U54C, the figure is not above 0.5; as for A15C G25A C61U, 0.664; as for U2G G50A, 0.888. In the case of C46U A70G, the yeast fitness amounted to 1.05. On to C22G A45C C49U A57U C62A, for which the yeast fitness came to 0.619. Take U13A G23A A36C G38A A65G: the yeast fitness was not above 0.5. As for G12A C24A, the yeast fitness worked out at 0.751. As for A14G G17C C24U C49U A69U, the figure is not above 0.5. Turning to C30A G39C, the yeast fitness stood at 0.656. As for G25A C34U A36U C60U, the yeast fitness is not above 0.5. As for U16G C60U, the figure is 0.772; as for U3C G12A U28C A37C A45U G48C, not above 0.5; as for A15C G25C, 0.709. As for C4A A15U A42G C61U, the figure is not above 0.5. Consider C22U A37G A45U G52A, for which the yeast fitness came to 0.588.

C5G C24G C31U C61A: the yeast fitness is not above 0.5. For C5G G9C G18A G25C A37C A43G the value was not above 0.5; for G12C U16A C27G A36G C46U C61U G68A, not above 0.5. As for U19C G68A, the figure is 0.878; as for U19G C46U, 0.962; as for C5U C46A, 1.

For U7C C30U G39C, the yeast fitness was not above 0.5. For U7A A40U A43C the value was 0.656; for C24U U32G, 0.584.

Regarding C11G A14G C27A G38A A65C, the yeast fitness is not above 0.5.

On to U13A G44C, for which the yeast fitness was 0.94. For A14U A65C the value was 0.611; for C22G C29G G44C G56A A57G G67U A70C, not above 0.5; for A65U G68U, 0.99. As for A37G A45U U59A, the figure is not above 0.5; as for U8A A36C C62A, not above 0.5. For A21G G58C A65U, the yeast fitness came to 1.18. In the case of C5A U8G A37U G51A G52C A57G U59C, the yeast fitness is 0.52.

For C29G C30G C49A G56C C61U A69C, the yeast fitness stood at 0.717. For C4G U8C U28G C49A C62G the value was not above 0.5; for A42C A65G, 0.922; for C27G G48A C60G, 0.751. As for U19A A69C, the figure is 1.08. As for C5U C31U G50A U54C C55G, the figure is not above 0.5; as for C24U C30U C31G, 0.623.

Turning to C4U G18C A45U C49U, the yeast fitness is not above 0.5. As for C4A C29G A40U C55A G67C, the figure is not above 0.5. As for G6C A65G, the figure is 0.94; as for U28C C33A A42C A45U G63C, not above 0.5. For C31U A43G U53C the value was 0.513; for C11U C46A, 1.03; for U7C G41A A42C, 0.543. On to G6A G10C C34U C46U, for which the yeast fitness was not above 0.5. As for A15U C22G, the figure is 0.67. For G18A C29G C49G G63C, the yeast fitness was not above 0.5. For U2A C11A C31U the value was not above 0.5; for A15U U16G C55A A57C U59C, not above 0.5.

On to C24A C33U A57U U59G, for which the yeast fitness is not above 0.5.

For the variant C22U C27G G41A C55U, the yeast fitness was not above 0.5.

Take C31A G48C U54C C61A A70G: the yeast fitness is not above 0.5.

As to A15U C29A G50C, the yeast fitness was not above 0.5. As to C4U C31G A42C C66U, the yeast fitness was not above 0.5. For U3A A21G U28A A42C A57G C66A the value was 0.733; for G12C G48A, 1.01. For G12C A14G G18A C33G the value was not above 0.5. Take C5U C27A: the yeast fitness stood at 0.817. For G9A G39A the value was 0.999.
